Activation data for 59 compounds are collected here from PubChem BioAssay AID2520 (Sanford-Burnham Center for Chemical Genomics, 2010).

In all, about 330,000 compounds went through this assay and about 350 (0.11%) were called active. Shown is part of a subset that was picked to be rich in actives. Unmarked numbers belong to inactive results.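 Rule for the calls: active = activation more than six SD over the plate average, tested at 20 µM; inactive = the rest.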

This test deals with Apelin receptor (Homo sapiens) (UniProt P35414). Nature of the test: agonists of human apelin receptor APJ, primary screen, CHO-K1 cells, PathHunter beta-arrestin, luminescence (AID 2520). The following applies: at 20 µM, hits give high values, 0% DMSO wells, 100% apelin. In short, it runs like this: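 Material: engineered CHO-K1 APJ arrestin reporter cells; amount: 1000 CHO-K1 reporter cells seeded per well; incubation: compound stimulation 90 min at 25 °C, detection 60 min; signal: luminescent beta-gal fragment complementation, chemiluminescent substrate; read-out basis: APJ agonist activity; controls: DMSO-only wells as negative, 10 nM Apelin-13 as positive control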
Sequence of Apelin receptor (Homo sapiens) (P35414 whole entry, looked up, the tested form may be a part): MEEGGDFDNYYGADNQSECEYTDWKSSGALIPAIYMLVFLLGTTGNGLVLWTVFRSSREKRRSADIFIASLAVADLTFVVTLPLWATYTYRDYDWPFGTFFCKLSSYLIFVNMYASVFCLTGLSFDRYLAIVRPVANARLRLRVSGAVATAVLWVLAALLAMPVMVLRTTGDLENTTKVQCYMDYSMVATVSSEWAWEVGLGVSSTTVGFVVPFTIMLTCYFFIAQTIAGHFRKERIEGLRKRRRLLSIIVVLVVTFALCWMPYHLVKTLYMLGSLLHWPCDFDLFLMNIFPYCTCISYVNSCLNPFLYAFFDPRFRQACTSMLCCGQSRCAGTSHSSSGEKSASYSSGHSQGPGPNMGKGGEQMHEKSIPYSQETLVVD
`CCn1c(CSCc2c(Cl)cccc2Cl)n[nH]c1=S`: the activation was -4.78%.

Turning to `CCc1ccc(CN(C)C(=O)CCc2nnc(-c3ccc(-c4ccccc4)cc3)o2)nc1`, the activation is -3.94%.

Turning to `C=CCOc1ccc(C2/C(=C(\O)c3c(C)[nH]c(C(=O)OC)c3C)C(=O)C(=O)N2CCN(C)C)cc1` (centres undefined), the activation is -0.14%.

Turning to `Cc1c(Cl)c([N+](=O)[O-])nn1Cc1ccc(C(=O)N/N=C\c2cc(Cl)ccc2O)o1`, the activation is 1.67%.

For the compound `Cc1nnc(SCC(=O)NC(=O)NC2CCCC2)n1N`, the activation was -4.56%.

On to `CCN1C(=O)c2cccc3c(S(=O)(=O)Nc4ccccc4O)ccc1c23`, for which the activation is 2.45%.

Consider `O=C(Nc1cccc([N+](=O)[O-])c1)N1CCc2ccccc2C1`, for which the activation is -0.709%.

For the compound `CCC(=O)Nc1c(C)n[nH]c1C`, the activation was -0.823%.

In the case of `COc1ccc(-n2c(=O)[nH]c3cc(C(=O)NCCc4ccc(OC)c(OC)c4)ccc3c2=O)c(OC)c1`, the activation was -2.2%.

In the case of `COc1ccc(S(=O)(=O)Nc2ccc(F)cc2)c(C)c1C`, the activation was -0.449%.

Regarding `CCN1CN(Cc2ccccc2)CNC1=S`, the activation was -0.233%.

`CCn1c(SCC(=O)NC2CC2)nnc1-c1ccncc1`: the activation is -8.09%.

For `O=C1NC(=Nc2ccc(Cl)cc2)SC1Cc1cccc(Cl)c1Cl` (centres undefined), the activation was -3.58%.

Consider `O=c1ccc(-c2ccc(S(=O)(=O)Nc3ccccc3)o2)n[nH]1`, for which the activation was 2.43%.

Consider `Cc1ccc(C(=O)O)cc1-c1ccc(/C=C2\SC(=O)N(CC(=O)Nc3ccc4c(c3)OCO4)C2=O)o1`, for which the activation was 0.103%.

`NS(=O)(=O)c1ccc(CCNC(=O)COC(=O)COc2cccc(C(F)(F)F)c2)cc1`: the activation was -3.07%.

As for `CCCCCCc1cc2cc(-c3nnc(-c4ccccc4)o3)c(=O)oc2cc1O`, the activation was 30.8% (active).

Regarding `O=C(OCC(=O)c1cccs1)c1ccc([N+](=O)[O-])o1`, the activation is 3.99%.

Turning to `Cc1cc(C)nc(NC2=NCC(=O)N2c2ccc(Cl)cc2)n1`, the activation is -2.04%.

As for `COc1ccccc1N(C)S(=O)(=O)c1ccc(Cl)c(C(=O)Nc2ccncc2)c1`, the activation was 4.67%.

In the case of `CCOC(=O)c1sc(=NC(=O)/C=C/c2cccs2)n(C)c1C`, the activation is -1.39%.

As to `Cc1cc(C)c2[nH]c(=O)c(CN(Cc3ccccc3)C(=S)NCCCN(C)C)cc2c1`, the activation was 20.2% (active).

Consider `CCOc1cc2[nH]c(=S)n(CCCN3CCCC3=O)c(=O)c2cc1OCC`, for which the activation is 23.3% (active).

For the compound `COC(=O)C1C(=O)CC(C)(O)C(C(=O)OC)C1c1ccc2c(c1)OCO2` (centres undefined), the activation was 2.74%.

Regarding `Cc1ccc2c(c1)NCC(C(=O)NC1CCC(C)CC1)O2` (centres undefined), the activation was -1.38%.

Consider `COc1cc2c(cc1OC)C(=O)NCC(C)(C)O2`, for which the activation is -0.328%.

Turning to `Cc1cc(C(=O)OCC(=O)N2C(C)CCCC2C)c2ccccc2n1` (centres undefined), the activation was -2.15%.

In the case of `CC1=NN(C(=O)CCc2ccccc2O)C(O)(C(F)(F)F)C1` (centres undefined), the activation is -2.46%.

As to `COc1ccc(C)cc1N(CC(=O)NC(C)c1ccccc1)S(C)(=O)=O` (centres undefined), the activation is -1.79%.

`COc1ccc(NC(=O)CC(NC(C)c2ccccc2)C(=O)O)cc1` (centres undefined): the activation is -1.25%.

`COc1cc(NC(=O)COC(=O)c2cc(S(=O)(=O)N3CCOCC3)ccc2F)cc(OC)c1`: the activation is -0.441%.

Regarding `Cc1cc(NC(=O)Nc2ccccc2[N+](=O)[O-])no1`, the activation was -0.224%.

Consider `CC1CN(C(=O)CCC(=O)NCCCN2CCC(Cc3ccccc3)CC2)c2cc(Cl)ccc2O1` (centres undefined), for which the activation is -4.59%.

Consider `Cc1ccc(N(C(=O)Cc2cccs2)C2C=CS(=O)(=O)C2)cc1Cl` (centres undefined), for which the activation was -2.42%.

With `O=C(O)C1CCCN1S(=O)(=O)c1ccc(Br)cc1` (centres undefined), the activation is -2.7%.

For the compound `COc1ccc(C)cc1NC(=O)c1cc(-c2ccccc2)nc2c1cnn2C(C)C`, the activation was -4.65%.

In the case of `CN(C(=O)c1cccc(NC(=O)Cc2ccc([N+](=O)[O-])cc2)c1)C1CCC1`, the activation is 0.477%.

`Cc1ccc(NS(=O)(=O)c2c(C)[nH]c(C)c2C(=O)N2CCCCC2)c(C)c1`: the activation was -0.00146%.

As to `COc1cc(C(=O)Nc2cc(C(F)(F)F)ccc2N2CCOCC2)ccc1O`, the activation was -3.45%.

For the compound `CCc1nn(-c2cc(Oc3cccc4ccccc34)nc(-c3ccccc3)n2)c(N)c1C#N`, the activation is -3.92%.

Turning to `O=Cc1c(NCCc2cccc(F)c2)c2ccccc2[nH]c1=O`, the activation is -3.46%.

Take `COc1cccc(N(CC(=O)NC2CCCC2)C(=O)Cn2nnc(-c3ccc(C)o3)n2)c1`: the activation was 2.12%.

`CCCN(c1ccc(C(C)C)cc1)S(=O)(=O)c1c(C)[nH]c(=O)[nH]c1=O`: the activation is -2.76%.

On to `CC(=O)c1ccccc1OCc1ccc(C(=O)c2ccccc2)cc1`, for which the activation was -3.74%.

On to `O=C1CCC(=O)N1c1ccc(NCCc2ccccc2F)c([N+](=O)[O-])c1`, for which the activation was -3.51%.

Consider `COc1ccccc1N(CC(=O)NC1CCCC1)C(=O)C1(C)CC(=O)N=C2C=CC(C)=CN21` (centres undefined), for which the activation is -0.286%.

As to `C=CCOc1ccccc1NC(=O)CN1C(=O)CNC1=O`, the activation is -2.49%.

Take `Cc1ccnc(NC(=O)CCC(=O)N(CC(=O)NCCc2ccccc2)Cc2cccs2)c1`: the activation was -3.93%.

With `CCN1C(=O)c2cccc3c(N)ccc1c23`, the activation is 24% (active).

For the compound `COc1ccccc1CNC(=O)CN1CCC(n2cnc3cc(F)ccc32)CC1`, the activation was -0.106%.

Take `CCOc1cc2[nH]c(=O)n(Cc3ccc(C(=O)NCCCN4CCCC4=O)cc3)c(=O)c2cc1OCC`: the activation is 3.97%.

Regarding `COc1ccc(N2CCN(C(=O)c3ccccc3NC(=O)C3=C(C)OCCS3)CC2)cc1`, the activation was -4.76%.

Turning to `CCOC(CNC(=O)C(=O)NCC(c1ccco1)N1CCN(c2ccc(OC)cc2)CC1)OCC` (centres undefined), the activation was -4.81%.

As for `COc1ccc(C(=O)ON=C2c3ccccc3-c3ccccc32)cc1OC`, the activation was -1.57%.

Consider `O=C(N[C@@H](Cc1c[nH]c2ccccc12)C(=O)O)OCC1c2ccccc2-c2ccccc21`, for which the activation was 7.88%.

For `O=[N+]([O-])c1cc(Cl)cc(/C=N/NC(=S)Nc2cc(S(=O)(=O)N3CCOCC3)ccc2Cl)c1O`, the activation was -5.98%.

In the case of `CN(c1ccccc1)S(=O)(=O)c1ccc(Cl)c(C(=O)OCC(=O)N2CCOCC2)c1`, the activation was -4.02%.

Take `Cc1csc(SCC(=O)N(c2ccccc2)C(C)C)n1`: the activation was -5.06%.

Regarding `Cc1nn(Cc2ccccc2)c(C)c1C(=O)NCCCN1CCCC1=O`, the activation was -4.22%.
